Source: ChEMBL document CHEMBL1151267, “Nematicidal epipolysulfanyldioxopiperazines from Gliocladium roseum” (2005)
In brackets after ≈: the same amount, converted by molar mass.

Legend:
Assay type in all cases: functional
Conditions in all cases: read-out: ED50 (the source's name)
Caenorhabditis elegans = test: Antinematodal activity against Caenorhabditis elegans after 24 hrs by microscopy
Summary of the method: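 C. elegans were grown on NG agar carrying an E. coli strain, kept at room temperature and subcultured before the assay. Worms in physiological saline were diluted to 20-25 per 48 μL, with three wells per treatment. Each well received 2 μL of 50% DMSO or 50% DMSO containing compound. Plates were covered in a humid chamber, and dead worms were counted by microscopy after 24 h.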

Panagrellus redivivus = test: Antinematodal activity against Panagrellus redivivus after 24 hrs by microscopy
Summary of the method: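 P. redivivus were kept in aseptic liquid Basal Heme medium at room temperature and subcultured before testing. Worms were suspended in physiological saline and diluted to 20-25 per 48 μL aliquot, with triplicate wells per treatment. 2 μL of 50% DMSO, alone or with compound, was added. Plates were covered and humidified, and mortality was scored microscopically at 24 h.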

[1] = test system: Bursaphelenchus xylophilus; test: Antinematodal activity against Bursaphelenchus xylophilus after 24 hrs by microscopy
Summary of the method: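 B. xylophilus were grown on PDB agar carrying Botrytis cinerea, kept at room temperature and subcultured before the assay. They were diluted in physiological saline to 20-25 worms per 48 μL and dispensed into three wells per treatment. 2 μL of 50% DMSO, with or without compound, was added. Plates were covered and held in a humid chamber. Dead worms were counted microscopically at 24 h.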

SMILES	EC50 (Caenorhabditis elegans)	EC50 (Panagrellus redivivus)	EC50 [1]
CN1C(=O)[C@]23SS[C@@]1(C)C(=O)N2[C@H]1Nc2ccccc2[C@@]1([C@@]12c4ccccc4N[C@@H]1N1C(=O)[C@@]4(C)SS[C@]1(C(=O)N4C)[C@H]2O)[C@@H]3O [VERTICILLIN A]	30 µg/mL (≈ 43.1 µM)	80 µg/mL (≈ 115 µM)	> 400 µg/mL
CN1C(=O)[C@@]23C[C@]4([C@@]56c7ccccc7N[C@@H]5N5C(=O)[C@@]7(C)SS[C@]5(C(=O)N7C)[C@H]6O)c5ccccc5N[C@@H]4N2C(=O)[C@]1(C)SS3	10 µg/mL (≈ 14.7 µM)	40 µg/mL (≈ 58.7 µM)	> 400 µg/mL
CC[C@@]12SS[C@]3(C(=O)N1C)[C@@H](O)[C@]1([C@@]45c6ccccc6N[C@@H]4N4C(=O)[C@@]6(C)SS[C@]4(C(=O)N6C)[C@H]5O)c4ccccc4N[C@@H]1N3C2=O	50 µg/mL (≈ 70.3 µM)	80 µg/mL (≈ 113 µM)	> 400 µg/mL
CN1C(=O)[C@]23SSS[C@]1(C)C(=O)N2[C@H]1Nc2ccccc2[C@@]1([C@@]12c4ccccc4N[C@@H]1N1C(=O)[C@@]4(C)SS[C@]1(C(=O)N4C)[C@H]2O)[C@@H]3O [GLIOCLADINE A]	25 µg/mL (≈ 34.3 µM)	50 µg/mL (≈ 68.6 µM)	> 400 µg/mL
CN1C(=O)[C@]23SS[C@]1(C)C(=O)N2[C@H]1Nc2ccccc2[C@@]1(c1c[nH]c2ccccc12)[C@@H]3O [GLIOCLADINE C]	200 µg/mL (≈ 431 µM)	250 µg/mL (≈ 538 µM)	> 400 µg/mL
CN1C(=O)[C@]23SSS[C@]1(C)C(=O)N2[C@H]1Nc2ccccc2[C@@]1(c1c[nH]c2ccccc12)[C@@H]3O [GLIOCLADINE D]	200 µg/mL (≈ 403 µM)	250 µg/mL (≈ 503 µM)	> 400 µg/mL
CN1C(=O)C23SSSS[C@]1(C)C(=O)N2[C@H]1Nc2ccccc2[C@@]1([C@@]12c4ccccc4N[C@@H]1N1C(=O)[C@@]4(C)SS[C@]1(C(=O)N4C)[C@H]2O)[C@@H]3O [GLIOCLADINE B]	30 µg/mL (≈ 39.4 µM)	25 µg/mL (≈ 32.9 µM)	> 400 µg/mL
CN1C(=O)[C@]23SSSS[C@]1(C)C(=O)N2[C@H]1Nc2ccccc2[C@@]1(c1c[nH]c2ccccc12)[C@@H]3O [GLIOCLADINE E]	200 µg/mL (≈ 378 µM)	250 µg/mL (≈ 473 µM)	> 400 µg/mL
